The target of series [1] is T1, Cannabinoid receptor 2 (Homo sapiens, UniProt P34972). In words: Agonist activity at human CB2 receptor expressed in CHO-K1 cells assessed as inhibition of froskolin-stimulated cAMP accumulation incubated for 90 mins by HitHunter chemiluminescence based assay. The series is classed as functional, cell-based. A digest of the protocol:
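HitHunter assay in DiscoveRx CHO-K1 hCB2R cells, seeded overnight in Opti-MEM with 1% FBS, then put in assay buffer. Cells cotreated at 37 °C for 90 min with 10 μM forskolin and ligand (0.10 nM–10 μM). cAMP antibody/detection solutions added for 60 min at room temperature, then solution A for 180 min, then chemiluminescence read.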

The target in series [2] is T1, Cannabinoid receptor 2. In words: Agonist activity at human CB2 receptor expressed in CHO-K1 cells assessed as inhibition of froskolin-stimulated cAMP accumulation at 10 uM incubated for 90 mins by HitHunter chemiluminescence based assay relative to CP55,940. The format is functional, cell-based. The procedure, abridged: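 HitHunter assay in DiscoveRx CHO-K1 hCB2R cells, seeded overnight in Opti-MEM with 1% FBS, then put in assay buffer. Cells cotreated at 37 °C for 90 min with 10 μM forskolin and ligand (0.10 nM–10 μM). cAMP antibody/detection solutions added for 60 min at room temperature, then solution A for 180 min, then chemiluminescence read. Response given as % CP55,940; three-parameter fit; n = 6 in triplicate.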

The target in series [3] is T1, Cannabinoid receptor 2. Description: Agonist activity at human CB2 receptor expressed in CHO-K1 cells assessed as enhancement of beta arrestin-2 recruitment incubated for 90 mins by […] chemiluminescence based assay. The series is classed as functional, cell-based. A digest of the protocol:
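PathHunter beta-arrestin2 recruitment in DiscoveRx CHO-K1 cells stably expressing hCB2R, seeded overnight in Opti-MEM with 1% FBS at 37 °C. Ligands (0.10 nM–10 μM) added for 90 min at 37 °C, then detection solution 60 min at room temperature and chemiluminescence read.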

Series [4] addresses T1, Cannabinoid receptor 2. Description: Agonist activity at human CB2 receptor expressed in CHO-K1 cells assessed as enhancement of beta arrestin-2 recruitment at 10 uM incubated for 90 mins by HitHunter chemiluminescence based assay relative to CP55,940. The format is functional, cell-based. The procedure, abridged: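 PathHunter beta-arrestin2 recruitment in DiscoveRx CHO-K1 cells stably expressing hCB2R, seeded overnight in Opti-MEM with 1% FBS at 37 °C. Ligands (0.10 nM–10 μM) added for 90 min at 37 °C, then detection solution 60 min at room temperature and chemiluminescence read. Data expressed as % CP55,940 response and fitted by three-parameter nonlinear regression; n = 6 independent experiments in triplicate.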

Series [5] concerns the target T2, Cannabinoid receptor 1 (Homo sapiens, UniProt P21554). In words: Displacement of [3H]-CP55,940 from human CB1R expressed in CHO-K1 cell membranes assessed as inhibition constant incubated for 2 hrs by liquid scintillation spectrometry analysis. Also on record: species or system Membrane.
The target of series [6] is T2, Cannabinoid receptor 1. Description: Displacement of [3H]-CP55,940 from human CB1R expressed in CHO-K1 cell membranes incubated for 2 hrs by liquid scintillation spectrometry relative to CP55,940. Particulars: Membrane. The procedure, abridged: (§1)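 Membranes from CHO-K1 cells stably expressing hCB1R or hCB2R (50 μg protein) incubated with 1 nM [3H]CP55,940 and compound (0.10 nM–10 μM) in Tris binding buffer with 0.1% BSA, pH 7.4, for 120 min at 37 °C. Bound ligand filtered on GF/B and counted by liquid scintillation. Nonspecific binding defined with 1 μM unlabelled CP55,940; three-parameter fit; n = 3 in duplicate.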

For series [7], the target named is T1, Cannabinoid receptor 2. Description: Displacement of [3H]-CP55,940 from human CB2R expressed in CHO-K1 cell membranes assessed as inhibition constant incubated for 2 hrs by liquid scintillation spectrometry. Also on record: species or system Membrane.
Series [8] has as its target T1, Cannabinoid receptor 2. In words: Displacement of [3H]-CP55,940 from human CB2R expressed in CHO-K1 cell membranes incubated for 2 hrs by liquid scintillation spectrophotometry relative to CP55,940. To be noted: Membrane. The procedure, abridged: as §1
In series [9] the test system is Mus musculus. Description: Antinociceptive activity against oxaliplatin-induced neuropathic pain in po dosed CD-1 albino mouse assessed as decrease in neuropathic pain measured upto 75 min by cold plate assay. The series is classed as functional, organism-based. Particulars: DDE = dose-dependent effect. A digest of the protocol: (§2)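 Male CD-1 mice (22–25 g) given oxaliplatin 2.4 mg/kg i.p. in 5% glucose on days 1–2, 5–9 and 12–14. On day 15 compound given orally at 1, 5 or 20 mg/kg in 1% carboxymethylcellulose. Cold plate held at 4 °C; latency to paw licking or lifting recorded (cut-off 60 s) at 15, 30, 45, 60 and 75 min. 16 mice per group over 2 experimental sets.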

Series [10] addresses T1, Cannabinoid receptor 2. Description: Agonist activity at human CB2 receptor expressed in CHO-K1 cells assessed as inhibition of froskolin-stimulated cAMP accumulation at 50 nM incubated for 90 mins in presence of EC-21a by HitHunter chemiluminescence based assay relative to CP55,940. The series is classed as functional, cell-based.
The nature of series [11]: Cytotoxicity against LPS/TNFalpha-induced HMC3 cells assessed as reduction in cell viability at 1 uM pretreated with compound for 1 hr followed by LPS/TNFalpha stimulation and measured after 24 hrs by MTT assay. The series is classed as toxicity, cell-based. To be noted: human, hmc3, 25 h. The procedure, abridged: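 HMC3 microglial cells exposed to compound at 100 nM, 1 μM and 10 μM; viability read by MTT reduction. n = 3 independent experiments in triplicate; one-way ANOVA with Tukey test.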

The test system of series [12] is HMC3. Description: Antiinflammatory activity in LPS/TNFalpha-induced HMC3 cells assessed as increase in IL-10 release at 1 uM pretreated with compound for 1 hr followed by LPS/TNFalpha stimulation and measured after 24 hrs by ELISA. The format is functional, cell-based. Particulars: Homo sapiens, time 25.0 hrs. A digest of the protocol:
(§3)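 HMC3 human microglia in high-glucose DMEM with 10% FBS, pretreated 1 h with compound (100 nM–10 μM), then stimulated with LPS (10 μg/mL) plus TNFα (50 ng/mL) for 24 h. IL-6 or IL-10 in the medium measured by ELISA. SR144528 (1 μM) added 15 min before agonist where used; JWH133 served as positive control. n = 3 in duplicate; ANOVA with Tukey test.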

Series [13] relates to Mus musculus. Description: Antinociceptive activity against oxaliplatin-induced neuropathic pain in CD-1 albino mouse assessed as decrease in neuropathic pain at 20 mg/kg, po measured after 15 to 60 mins by cold plate assay. The series is classed as functional. The arrangement: scale not given: the % may be the effect or the level left. To be noted: time 15-60 min. The procedure, abridged: as §2

The test system of series [14] is BV-2. Description: Antiinflammatory activity in LPS-induced mouse microglial BV-2 cells assessed as increase in IL-10 release at 1 uM preincubated for 1 hr followed by LPS-stimulation and measured after 4 hrs by ELISA. The series is classed as functional, cell-based. Particulars: time 5.0 hrs. The procedure, abridged: (§4)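 Murine BV2 microglia given 1 μM compound 1 h before LPS (5 μg/mL), then stimulated 4 h. IL-6 or IL-10 in the medium measured by ELISA (pg/mL). Where used, SR144528 (1 μM) added 15 min before agonist. n = 3 independent experiments in duplicate; one-way ANOVA with Tukey test.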

Series [15] relates to HMC3. In words: Antiinflammatory activity in LPS/TNFalpha-induced HMC3 cells assessed as decrease in IL-6 release at 1 uM pretreated with compound for 1 hr followed by LPS/TNFalpha stimulation and measured after 24 hrs by ELISA. The format is functional, cell-based. Particulars: Homo sapiens, time 25.0 hrs. The procedure, abridged:
as §3

Series [16] deals with BV-2. Description: Antiinflammatory activity in LPS-induced mouse microglial BV-2 cells assessed as decrease in IL-6 release at 1 uM preincubated for 1 hr followed by LPS-stimulation and measured after 4 hrs by ELISA. The series is classed as functional, cell-based. Particulars: time 5.0 hrs. A digest of the protocol: as §4
The target in series [17] is T1, Cannabinoid receptor 2. In words: Agonist activity at human CB2 receptor expressed in CHO-K1 cells assessed as inhibition of froskolin-stimulated cAMP accumulation incubated for 90 mins in presence of EC-21a by HitHunter chemiluminescence based assay. The format is functional, cell-based.
In series [18] the target is T1, Cannabinoid receptor 2. Description: Agonist activity at human CB2 receptor expressed in CHO-K1 cells assessed as inhibition of froskolin-stimulated cAMP accumulation incubated for 90 mins in presence of SR144528 by HitHunter chemiluminescence based assay. The series is classed as functional, cell-based. The procedure, abridged:
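Forskolin (10 μM)-stimulated cAMP HitHunter assay in CHO-K1 hCB2R cells, 90 min at 37 °C. Ligand at 0.1 nM–10 μM given at the same time as a fixed 100 nM SR144528. Data given as % CP55,940; three-parameter fit; 3–6 independent experiments in triplicate.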

The target of series [19] is T1, Cannabinoid receptor 2. In words: Agonist activity at human CB2 receptor expressed in CHO-k1 cells assessed as inhibition of froskolin-stimulated cAMP accumulation at 5 nM incubated for 90 mins in presence of EC-21a by HitHunter chemiluminescence based assay relative to CP55,940. The series is classed as functional, cell-based.

Each structure is given as a SMILES string. The source made the active and inactive calls.

T1 sequence (P34972 whole entry): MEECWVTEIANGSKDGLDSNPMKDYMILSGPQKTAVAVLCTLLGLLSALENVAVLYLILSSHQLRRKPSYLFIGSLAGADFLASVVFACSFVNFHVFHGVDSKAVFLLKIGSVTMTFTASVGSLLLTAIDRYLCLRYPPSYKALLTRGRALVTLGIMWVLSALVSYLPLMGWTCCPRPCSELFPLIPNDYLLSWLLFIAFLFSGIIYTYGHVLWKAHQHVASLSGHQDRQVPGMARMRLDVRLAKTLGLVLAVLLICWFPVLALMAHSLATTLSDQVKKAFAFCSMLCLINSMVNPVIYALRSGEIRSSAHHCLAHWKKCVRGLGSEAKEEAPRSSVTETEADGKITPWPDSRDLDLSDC
T2 sequence (P21554 whole entry): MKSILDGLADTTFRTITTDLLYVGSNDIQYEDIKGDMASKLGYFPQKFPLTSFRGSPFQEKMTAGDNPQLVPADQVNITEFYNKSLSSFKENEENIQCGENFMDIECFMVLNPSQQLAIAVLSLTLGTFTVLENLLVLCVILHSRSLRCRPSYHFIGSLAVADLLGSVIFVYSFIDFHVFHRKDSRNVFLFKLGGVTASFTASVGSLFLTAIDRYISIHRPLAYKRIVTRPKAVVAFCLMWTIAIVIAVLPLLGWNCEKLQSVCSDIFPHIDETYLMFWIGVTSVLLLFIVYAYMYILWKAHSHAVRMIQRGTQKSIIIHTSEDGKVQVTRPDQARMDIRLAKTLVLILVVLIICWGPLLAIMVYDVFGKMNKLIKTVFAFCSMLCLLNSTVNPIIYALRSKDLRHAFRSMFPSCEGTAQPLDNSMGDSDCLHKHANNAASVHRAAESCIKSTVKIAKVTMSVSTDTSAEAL

On to `Cc1c(Br)cn(Cc2ccc(F)cc2)c(=O)c1NC(=O)C1CCCCCC1`, for which the EC50 was > 10000 nM on Cannabinoid receptor 2 [1] and > 10 µM on Cannabinoid receptor 2 [3]. In addition, the Emax at Cannabinoid receptor 2 [2] was found to be 2.5%; at Cannabinoid receptor 2 [4] it was 1.4%. The inhibition constant (Ki) is > 10 µM at Cannabinoid receptor 1 [5] and 19 nM on Cannabinoid receptor 2 [7]. For the same compound, the values for the Emin at Cannabinoid receptor 1 [6] (filed as agonist) and on Cannabinoid receptor 2 [8] (filed as agonist) were 103% and 130%, respectively.
`Cc1c(Br)cn(CCCc2cn(CCCn3c(C)c(Br)cc(C(=O)NC4CCCCCC4)c3=O)nn2)c(=O)c1NC(=O)C1CCCCCC1`: the EC50 at Cannabinoid receptor 2 [1] was > 10000 nM; at Cannabinoid receptor 2 [3], > 10 µM. For the same compound, the Emax on Cannabinoid receptor 2 [2] is 21%; at Cannabinoid receptor 2 [4] (filed as agonist), 46%.
Regarding `Cc1c(Br)cn(Cc2cn(CCCCCn3c(C)c(Br)cc(C(=O)NC4CCCCCC4)c3=O)nn2)c(=O)c1NC(=O)C1CCCCCC1`, the values for the EC50 on Cannabinoid receptor 2 [1] and at Cannabinoid receptor 2 [3] were > 10000 nM and > 10 µM, respectively. Moreover, the Emax on Cannabinoid receptor 2 [2] stood at 22%; on Cannabinoid receptor 2 [4] (filed as agonist), 41%.
In the case of `CCCCCCC(C)(C)c1ccc([C@@H]2C[C@H](O)CC[C@H]2CCCO)c(O)c1`, the Emin at Cannabinoid receptor 1 [6] and on Cannabinoid receptor 2 [8] was 0% throughout.
On to `Cc1c(Br)cn(CCCc2cn(CCCCCn3c(C)c(Br)cc(C(=O)NC4CCCCCC4)c3=O)nn2)c(=O)c1NC(=O)C1CCCCCC1`, for which the Activity result in the series with Mus musculus [9] was “Dde”; in [11], “Non-Toxic”; in the series on Mus musculus [13] it was 100%. Also, the half-maximal effective concentration (EC50) on Cannabinoid receptor 2 [10] was 8 nM; on Cannabinoid receptor 2 [1], 73 nM; at Cannabinoid receptor 2 [3], > 10 µM; at Cannabinoid receptor 2 [17], 2.2 nM; on Cannabinoid receptor 2 [18] it was 61 nM. For the same compound, the outcome in the series with HMC3 [12], with BV-2 [14], in the series on HMC3 [15] and in the series with BV-2 [16] was Active. Besides, the Emax at Cannabinoid receptor 2 [2] (filed as agonist) was determined as 52%; on Cannabinoid receptor 2 [4], 30%. Moreover, the figures for the Ki on Cannabinoid receptor 1 [5] and on Cannabinoid receptor 2 [7] were > 10 µM and 1.4 nM, respectively. Further, the results for the Emin at Cannabinoid receptor 1 [6] (filed as agonist) and at Cannabinoid receptor 2 [8] (filed as agonist) were 89% and 40%, respectively.
Turning to `Cc1c(Br)cn(Cc2cn(CCCn3c(C)c(Br)cc(C(=O)NC4CCCCCC4)c3=O)nn2)c(=O)c1NC(=O)C1CCCCCC1`, the EC50 was > 10000 nM at Cannabinoid receptor 2 [1] and 0.56 µM at Cannabinoid receptor 2 [3]. Moreover, the Emax at Cannabinoid receptor 2 [2] is 21%; at Cannabinoid receptor 2 [4] (filed as agonist) it was 53%.
For `Cc1c(Br)cc(C(=O)NC2CCCCCC2)c(=O)n1Cc1ccc(F)cc1`, the figures for the EC50 on Cannabinoid receptor 2 [1] and on Cannabinoid receptor 2 [3] were 20 nM and 0.063 µM, respectively. Besides, the Emax is 76% at Cannabinoid receptor 2 [2] (filed as agonist) and 45% on Cannabinoid receptor 2 [4] (filed as agonist). The inhibitory constant (Ki) at Cannabinoid receptor 1 [5] turned out to be 0.00079 µM; on Cannabinoid receptor 2 [7] it was 7 nM. The results for the Emin on Cannabinoid receptor 1 [6] and at Cannabinoid receptor 2 [8] were 29% and 13%, respectively.
As for `Cc1nc(OCCCCCn2cc(CCCn3cc(Br)c(C)c(NC(=O)C4CCCCCC4)c3=O)nn2)c(C(=O)NC2CCCCCC2)cc1Br`, the Emax at Cannabinoid receptor 2 [10] came out at 38%; at Cannabinoid receptor 2 [19] it was 29%; at Cannabinoid receptor 2 [2], 38%; on Cannabinoid receptor 2 [4] (filed as agonist), 43%; on Cannabinoid receptor 2 [17], 20%; on Cannabinoid receptor 2 [18] it was 39%. Also, the EC50 is 8 nM on Cannabinoid receptor 2 [1] and > 10 µM at Cannabinoid receptor 2 [3]. The Ki at Cannabinoid receptor 1 [5] is > 10 µM; on Cannabinoid receptor 2 [7], 1.9 nM. The Emin on Cannabinoid receptor 1 [6] (filed as agonist) was found to be 95%; at Cannabinoid receptor 2 [8] (filed as agonist), 52%.
